Experimental findings from PubChem BioAssay are described below.

Active and inactive are the calls of the source.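 How the source made its calls, unless noted: active means GFP response above 150% of the DMSO level; inconclusive means fewer than 70 events counted for a yeast strain; inactive means the rest.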

Test [1] can be described thus: RPL19A-GFP modulators, yeast TOR pathway, confirmation, cell-based, S. cerevisiae, flow cytometry, cherry picks, mother/daughter gates (AID 2270;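 active means GFP response below 50% of the DMSO control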). As to conditions: S. cerevisiae RPL19A-GFP strain, 3 h, at 10 µM, stronger effect = lower value, 100 = same GFP as DMSO wells. (In flow cytometry, cells or beads pass a laser one at a time.)
Test [2] is described as follows: LAP4-GFP expression modulators in yeast, confirmation, cell-based, cherry picks, flow cytometry, mother/daughter gates (AID 2271;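 active means GFP response above 150% of the DMSO control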;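 further: ratio of sample to DMSO plate mean so 100% equals DMSO level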). As to conditions: S. cerevisiae LAP4-GFP strain, 3 h, at 10 µM, stronger effect = higher value, 100 means same as DMSO control. The procedure, abridged:
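material = Alexa 633-stained baker's yeast GFP-fusion strain | amount = 0.2 OD600 cells | schedule = 30 °C, 3 h compound incubation, rotating | signal = GFP by flow cytometry | measure = per-gate (all, mother, daughter) GFP response vs DMSO | controls = positive rapamycin (400 ng/mL), negative DMSO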

Test [3] can be described thus: modulators of MEP2-GFP levels in yeast, confirmation, S. cerevisiae, flow cytometry GFP, cherry picks (AID 2272;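 active means GFP response above 150% of the DMSO control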;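 further: ratio of well signal to plate DMSO mean so 100% equals DMSO level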). As to conditions: S. cerevisiae MEP2-GFP strain, 3 h, at 10 µM, stronger effect = higher value.
Test [4] can be described thus: AGP1-GFP expression modulators, hit retest, confirmation, cell-based, flow cytometry, S. cerevisiae, cherry picks (AID 2273).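 Further: median GFP channel fluorescence over the whole cell population gate.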 As to conditions: S. cerevisiae AGP1-GFP strain, 3 h, at 10 µM.
Test [5] in a line: modulators of CIT2-GFP expression in yeast, confirmation, S. cerevisiae, GFP fusion, cherry picks, mother/daughter gates (AID 2274). As to conditions: S. cerevisiae CIT2-GFP strain, flow cytometry, 3 h, at 10 µM, stronger effect = higher value.
The mark [6] stands for this setting: measured here: daughter cell gate.
Setting [7] is: measured here: mother cell gate.
Where [8] appears, read: measured here: daughter cell gate response.
[9] abbreviates: measured here: mother cell gate response.

For `O=C(O)c1ccc(N/N=C/C(Br)=C/c2ccccc2)cc1`, the GFP response vs DMSO in test [1] is 98.4% (inactive); in test [1] (setting [6]) it was 97%; in test [1] (setting [7]), 96.7%; in test [3], 97.5% (inactive). The values for the GFP response relative to DMSO in test [2], in test [2] (setting [8]) and in test [2] (setting [9]) were 131% (inactive), 130% and 130%, respectively. Moreover, the GFP response, % of DMSO was 94.7% (inactive) in test [4], 90.7% (inactive) in test [5], 92.7% in test [5] (setting [6]) and 85.1% in test [5] (setting [7]).

Turning to `Cc1ccc(-c2ccc(/C=N/NC(N)=S)o2)cc1`, the GFP response vs DMSO in test [1] was 98.6% (inactive); in test [1] (setting [6]) it was 95%; in test [1] (setting [7]) it was 98.7%; in test [3], 102% (inactive). In addition, the values for the GFP response relative to DMSO in test [2], in test [2] (setting [8]) and in test [2] (setting [9]) were 112% (inactive), 113% and 115%, respectively. For the same compound, the GFP response, % of DMSO in test [4] was 91.9% (inactive); in test [5], 97.8% (inactive); in test [5] (setting [6]), 94.8%; in test [5] (setting [7]) it was 96.6%.

As to `CC(=O)Nc1cccc(C(=O)/C=C/c2ccc(C)cc2)c1`, the GFP response vs DMSO in test [1] is 95.8% (inactive); in test [1] (setting [6]) it was 96.8%; in test [1] (setting [7]) it was 95.1%; in test [3], 110% (inactive). The GFP response relative to DMSO in test [2] is 117% (inactive); in test [2] (setting [8]) it was 115%; in test [2] (setting [9]) it was 120%. Also, the GFP response, % of DMSO in test [4] is 102% (inactive); in test [5] it was 103% (inactive); in test [5] (setting [6]), 103%; in test [5] (setting [7]), 102%.

On to `Cc1cc(C)c(S(=O)(=O)ON2C(=O)c3ccccc3C2=O)cc1C`, for which the GFP response vs DMSO in test [1] was 88.4% (inactive); in test [1] (setting [6]), 90.8%; in test [1] (setting [7]), 76.7%; in test [3], 114% (inactive). Further, the results for the GFP response relative to DMSO in test [2], in test [2] (setting [8]) and in test [2] (setting [9]) were 255% (active), 209% and 252%, respectively. The GFP response, % of DMSO in test [4] is 97.5% (inactive); in test [5], 102% (inactive); in test [5] (setting [6]), 98.3%; in test [5] (setting [7]), 71.1%.

Regarding `O=C(NCc1cccnc1)c1cnc2n(c1=O)CCS2`, the GFP response vs DMSO in test [1] was 101% (inactive); in test [1] (setting [6]), 101%; in test [1] (setting [7]) it was 101%; in test [3], 99.3% (inactive). The GFP response relative to DMSO was 101% (inactive) in test [2], 104% in test [2] (setting [8]) and 100% in test [2] (setting [9]). The GFP response, % of DMSO was 102% (inactive) in test [4], 98.6% (inactive) in test [5], 101% in test [5] (setting [6]) and 99.3% in test [5] (setting [7]).

As to `CCOc1cc(C(=S)N2CCCCC2)ccc1OS(=O)(=O)c1ccc(Cl)cc1`, the GFP response vs DMSO was 96.5% (inactive) in test [1], 96.1% in test [1] (setting [6]), 96.5% in test [1] (setting [7]) and 103% (inactive) in test [3]. The GFP response relative to DMSO was 102% (inactive) in test [2], 101% in test [2] (setting [8]) and 105% in test [2] (setting [9]). The GFP response, % of DMSO in test [4] is 105% (inactive); in test [5], 100% (inactive); in test [5] (setting [6]) it was 99.3%; in test [5] (setting [7]), 98.2%.

For `O=C(c1ccccc1F)N1CCN(c2ccccc2F)CC1`, the GFP response vs DMSO in test [1] is 101% (inactive); in test [1] (setting [6]), 99.8%; in test [1] (setting [7]), 102%; in test [3], 100% (inactive). Besides, the GFP response relative to DMSO in test [2] is 98.7% (inactive); in test [2] (setting [8]), 100%; in test [2] (setting [9]), 99.3%. Further, the GFP response, % of DMSO in test [4] is 95% (inactive); in test [5] it was 104% (inactive); in test [5] (setting [6]), 105%; in test [5] (setting [7]), 105%.

On to `Cc1nc2ccccc2n2c(O)c(CC(=O)O)cc12`, for which the GFP response vs DMSO in test [1] was 98.7% (inactive); in test [1] (setting [6]), 98.5%; in test [1] (setting [7]) it was 99.3%; in test [3], 102% (inactive). The figures for the GFP response relative to DMSO in test [2], in test [2] (setting [8]) and in test [2] (setting [9]) were 103% (inactive), 96.5% and 99.5%, respectively. The GFP response, % of DMSO in test [4] was 98.9% (inactive); in test [5], 92.1% (inactive); in test [5] (setting [6]) it was 96.4%; in test [5] (setting [7]), 85.1%.

As to `COc1cccc(C2CC(c3c(-c4ccccc4)c4cc(Cl)ccc4[nH]c3=O)=NN2S(C)(=O)=O)c1OC` (stereo not drawn), the GFP response vs DMSO in test [1] was 94.3% (inactive); in test [1] (setting [6]) it was 96.5%; in test [1] (setting [7]), 95%; in test [3], 99.5% (inactive). The GFP response relative to DMSO in test [2] was 100% (inactive); in test [2] (setting [8]) it was 101%; in test [2] (setting [9]), 99.5%. Besides, the GFP response, % of DMSO was 102% (inactive) in test [4], 101% (inactive) in test [5], 102% in test [5] (setting [6]) and 98% in test [5] (setting [7]).

Regarding `C/C(=N/NS(=O)(=O)c1ccccc1)c1ccc(NC(=O)C(F)(F)F)cc1`, the GFP response vs DMSO in test [1] was 102% (inactive); in test [1] (setting [6]) it was 103%; in test [1] (setting [7]) it was 103%; in test [3], 99.5% (inactive). In addition, the results for the GFP response relative to DMSO in test [2], in test [2] (setting [8]) and in test [2] (setting [9]) were 94.2% (inactive), 95% and 94.6%, respectively. Moreover, the GFP response, % of DMSO in test [4] is 91% (inactive); in test [5], 95% (inactive); in test [5] (setting [6]), 96.4%; in test [5] (setting [7]), 93.3%.

With `COc1ccccc1-c1nnc(NC(=O)c2ccc3c(c2)OCO3)s1`, the GFP response vs DMSO in test [1] was 106% (inactive); in test [1] (setting [6]), 104%; in test [1] (setting [7]), 108%; in test [3] it was 97.8% (inactive). For the same compound, the GFP response relative to DMSO in test [2] is 85.4% (inactive); in test [2] (setting [8]) it was 84.8%; in test [2] (setting [9]), 89%. The GFP response, % of DMSO is 98.5% (inactive) in test [4], 100% (inactive) in test [5], 101% in test [5] (setting [6]) and 99.8% in test [5] (setting [7]).

`CC(=O)OCC(=O)[C@@]1(O)CC[C@H]2[C@@H]3CCC4=CC(=O)CC[C@]4(C)[C@H]3C(=O)C[C@@]21C`: the GFP response vs DMSO is 102% (inactive) in test [1], 100% in test [1] (setting [6]), 103% in test [1] (setting [7]) and 100% (inactive) in test [3]. Also, the figures for the GFP response relative to DMSO in test [2], in test [2] (setting [8]) and in test [2] (setting [9]) were 101% (inactive), 102% and 102%, respectively. The GFP response, % of DMSO in test [4] is 100% (inactive); in test [5] it was 97.8% (inactive); in test [5] (setting [6]), 96.5%; in test [5] (setting [7]), 97.7%.

Take `CCNC(=O)c1c(O)c2cccc3c2n(c1=O)CC3`: the GFP response vs DMSO in test [1] was 103% (inactive); in test [1] (setting [6]) it was 101%; in test [1] (setting [7]) it was 103%; in test [3] it was 94.7% (inactive). Besides, the results for the GFP response relative to DMSO in test [2], in test [2] (setting [8]) and in test [2] (setting [9]) were 103% (inactive), 101% and 105%, respectively. Moreover, the GFP response, % of DMSO in test [4] is 99% (inactive); in test [5], 98.8% (inactive); in test [5] (setting [6]), 101%; in test [5] (setting [7]), 98.1%.
